Experimental data as given in ChEMBL document CHEMBL1150277, “Benzofuran-based hybrid compounds for the inhibition of cholinesterase activity, beta amyloid aggregation, and abeta neurotoxicity” (J Med Chem, 2008).

Columns and labels:
[1] = Inhibition of Amyloid beta 25-35 fibril formation
Method in brief: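 In vitro assay of Aβ25-35 fibril formation read by UV-vis measurements, with electron microscopy also used. IC50 is the inhibitor concentration that lowers fibril formation to 50% of the untreated control value.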

Acetylcholinesterase = Acetylcholinesterase (Homo sapiens, UniProt P22303); experiment: Inhibition of human recombinant AchE after 20 mins by Ellman's method
Cholinesterase = Cholinesterase (Homo sapiens, UniProt P06276); experiment: Inhibition of human serum BuchE after 20 mins by Ellman's method
SH-SY5Y [2] = experiment: Neuroprotective effect against Amyloid beta 25-35-induced neurotoxicity in human SH-SY5Y cells assessed as neuronal viability after 3 hrs by MTT assay; type: functional, cell-based
Method in brief: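 Human neuronal-like SH-SY5Y cells were incubated 3 h with 10 µM Aβ25-35 peptide, with or without compound at 1-30 µM. Viability was read by colorimetric MTT assay. IC50 is the concentration giving 50% inhibition of peptide toxicity, as mean ± SD of at least two independent experiments.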

SH-SY5Y [3] = experiment: Neuroprotective effect against Amyloid beta 25-35-induced neurotoxicity in human SH-SY5Y cells assessed as neuronal viability at 10 to 30 uM after 3 hrs by MTT assay; type: functional
Method in brief: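 SH-SY5Y cells were exposed 3 h to 10 µM Aβ25-35 peptide, with or without varied compound concentrations. Viability was measured by MTT and expressed as percentage of control cells, as mean ± SD of three independent experiments. Comparison was against the untreated sample by ANOVA with Dunnett post hoc test.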

[4] = Lipophilicity, log P of the compound; type: physicochemical; settings: octanol/water

Sequence of Cholinesterase (P06276 whole entry): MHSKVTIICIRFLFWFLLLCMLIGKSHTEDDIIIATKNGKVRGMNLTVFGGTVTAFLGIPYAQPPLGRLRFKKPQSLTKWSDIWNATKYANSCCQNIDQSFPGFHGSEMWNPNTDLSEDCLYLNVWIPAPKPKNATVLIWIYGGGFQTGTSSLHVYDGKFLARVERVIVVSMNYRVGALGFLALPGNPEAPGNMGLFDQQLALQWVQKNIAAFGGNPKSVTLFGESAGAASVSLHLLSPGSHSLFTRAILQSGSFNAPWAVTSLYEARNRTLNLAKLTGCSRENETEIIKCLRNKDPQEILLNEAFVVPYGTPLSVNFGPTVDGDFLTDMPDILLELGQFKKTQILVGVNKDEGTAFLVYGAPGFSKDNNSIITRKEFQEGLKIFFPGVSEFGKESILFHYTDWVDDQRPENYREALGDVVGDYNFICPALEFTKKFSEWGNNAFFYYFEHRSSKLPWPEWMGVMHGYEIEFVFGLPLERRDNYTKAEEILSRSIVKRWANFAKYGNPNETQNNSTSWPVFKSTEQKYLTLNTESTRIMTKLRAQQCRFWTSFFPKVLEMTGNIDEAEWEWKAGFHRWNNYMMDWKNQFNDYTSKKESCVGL
Sequence of Acetylcholinesterase (P22303 whole entry): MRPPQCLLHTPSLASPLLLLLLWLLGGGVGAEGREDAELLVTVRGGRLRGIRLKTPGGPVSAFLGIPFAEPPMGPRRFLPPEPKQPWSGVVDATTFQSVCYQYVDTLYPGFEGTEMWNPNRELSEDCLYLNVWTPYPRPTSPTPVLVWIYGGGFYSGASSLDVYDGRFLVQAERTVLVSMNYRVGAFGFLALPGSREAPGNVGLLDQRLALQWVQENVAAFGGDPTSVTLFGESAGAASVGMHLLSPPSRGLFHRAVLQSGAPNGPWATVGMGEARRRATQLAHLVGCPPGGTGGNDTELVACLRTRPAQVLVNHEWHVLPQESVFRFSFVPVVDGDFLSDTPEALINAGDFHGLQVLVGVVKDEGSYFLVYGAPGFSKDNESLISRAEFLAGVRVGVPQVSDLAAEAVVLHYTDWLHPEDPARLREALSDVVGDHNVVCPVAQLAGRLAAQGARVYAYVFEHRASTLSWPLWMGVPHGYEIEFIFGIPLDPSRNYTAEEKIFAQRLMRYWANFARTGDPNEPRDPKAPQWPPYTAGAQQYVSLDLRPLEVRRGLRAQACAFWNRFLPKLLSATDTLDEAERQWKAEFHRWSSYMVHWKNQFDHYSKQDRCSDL

Compound | IC50 [1] | IC50 (Acetylcholinesterase) | IC50 (Cholinesterase) | IC50 (SH-SY5Y [2]) | Activity (SH-SY5Y [3]) | logP [4]
COc1cc(/C=C/C(=O)CC(=O)/C=C/c2ccc(O)c(OC)c2)ccc1O [CURCUMIN] | 10 µM |  |  |  |  | 
COc1ccc(C(=O)c2c(-c3ccc(OCCCCCCCN(C)Cc4ccccc4)cc3)oc3ccccc23)cc1 |  | 281 µM | 89.1 µM |  |  | 
CC(=O)c1c(-c2ccc(OCCCCCCCN(C)Cc3ccccc3)cc2)oc2ccccc12 |  | 17.4 µM | 1.83 µM |  |  | 
COc1cccc(C(=O)c2c(-c3ccc(OCCCCCCCN(C)Cc4ccccc4)cc3)oc3ccccc23)c1 |  | 127 µM | 21.7 µM |  |  | 
Cc1ccc(C(=O)c2c(-c3ccc(OCCCCCCCN(C)Cc4ccccc4)cc3)oc3ccccc23)cc1 | 13 µM | 10.5 µM | 1.82 µM |  |  | 
CN(CCCCCCCOc1ccc(-c2oc3ccccc3c2C(=O)c2ccccc2)cc1)Cc1ccccc1 | 12.5 µM | 40.7 µM | 38.1 µM | 5.6 µM | 63% | 8
COc1ccc(C(=O)c2c(-c3ccc(OCCCCCCCN(C)Cc4ccccc4)cc3)oc3ccccc23)cc1OC |  | 177 µM | 74.1 µM |  |  | 
CN(CCCCCCCOc1ccc(-c2cc3ccccc3o2)cc1)Cc1ccccc1 | 7 µM | 32.6 µM | 0.28 µM |  |  | 6.8
Cc1cccc(C(=O)c2c(-c3ccc(OCCCCCCCN(C)Cc4ccccc4)cc3)oc3ccccc23)c1 |  | 127 µM | 40.9 µM |  |  | 
